Measurements published in ChEMBL document CHEMBL1138024, “Aryl urea analogs with broad-spectrum antibacterial activity” (Bioorg Med Chem Lett, 2004).
In brackets after ≈: the same amount, converted by molar mass.

Assays:
Assay type in all cases: functional
Staphylococcus aureus [1] = assay: In vitro antibacterial activity against Staphylococcus aureus; value ranges from 3-6 uM
Staphylococcus aureus [2] = assay: In vitro antibacterial activity against Staphylococcus aureus
Staphylococcus aureus [3] = assay: In vitro antibacterial activity against Staphylococcus aureus; value ranges from 6-12 uM
Staphylococcus aureus [4] = assay: In vitro antibacterial activity against Staphylococcus aureus; value ranges from 50-100 uM
Staphylococcus aureus [5] = assay: Minimum inhibitory concentration against Staphylococcus aureus ATCC 13709; value ranges from 3-6 uM
Mus musculus [6] = assay: In vivo antibacterial activity (Staphylococcus aureus) in a lethal murine model at a dose of 4.6 mg/kg; activity expressed as no. of mice alive/total tested; 0/10
Mus musculus [7] = assay: In vivo antibacterial activity (Staphylococcus aureus) in a lethal murine model at a dose of 18.8 mg/kg; activity expressed as no. of mice alive/total tested; 4/10
Huh-7 [8] = assay: Cytotoxic concentration against Huh7 cells at 48 hours in MTT assay; value ranges from 25-50 uM; details: Homo sapiens, Huh-7, 48 h
Pseudomonas aeruginosa = assay: Minimum inhibitory concentration against Pseudomonas aeruginosa ATCC 25416
Escherichia coli [9] = assay: Minimum inhibitory concentration against Escherichia coli ATCC 25922; value ranges from 6-12 uM
Enterococcus faecalis [10] = assay: Minimum inhibitory concentration against Enterococcus faecalis ATCC 29212
Mus musculus [11] = assay: In vivo antibacterial activity (Staphylococcus aureus) in a lethal murine model at a dose of 37.6 mg/kg; activity expressed as no. of mice alive/total tested; 3/10
Mus musculus [12] = assay: In vivo antibacterial activity (Staphylococcus aureus) in a lethal murine model at a dose of 9.4 mg/kg; activity expressed as no. of mice alive/total tested; 2/10
Enterococcus faecium = assay: Minimum inhibitory concentration against Enterococcus faecium ATCC 6569
Streptococcus pyogenes [13] = assay: Minimum inhibitory concentration against Streptococcus pyogenes ATCC 49399; value ranges from 3-6 uM
Staphylococcus aureus [14] = assay: Minimum inhibitory concentration against Staphylococcus aureus ATCC 13709 (+4% BSA); value ranges from 12-25 uM
Method in brief: (§1)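 Same microdilution MIC against S. aureus ATCC 13709, but with 4% bovine serum albumin in the wells. Compound in 0.5% DMSO in water, inoculum about 10³–10⁴ CFU/well, duplicates. Growth was read as A595 after 20–24 h at 37°C against a compound-free control. MIC is reported as the range between full inhibition and viable growth.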

Mus musculus [15] = assay: In vivo antibacterial activity (Staphylococcus aureus) in a lethal murine model at a dose of 75 mg/kg; activity expressed as no. of mice alive/total tested; 3/10
Proteus vulgaris = assay: Minimum inhibitory concentration against Proteus vulgaris ATCC 8427; value ranges from 12-25 uM
Klebsiella pneumoniae [16] = assay: Minimum inhibitory concentration against Klebsiella pneumoniae ATCC 13383; value ranges from 6-12 uM
Staphylococcus aureus [17] = assay: In vitro antibacterial activity against Staphylococcus aureus; value ranges from 12-25 uM
Mus musculus [18] = assay: In vivo antibacterial activity (Staphylococcus aureus) in a lethal murine model at a dose of 2 mg/kg; activity expressed as no. of mice alive/total tested; 10/10
Mus musculus [19] = assay: In vivo antibacterial activity (Staphylococcus aureus) in a lethal murine model at a dose of 4.6 mg/kg; activity expressed as no. of mice alive/total tested; 3/10
Huh-7 [20] = assay: Cytotoxic concentration against Huh7 cells at 48 hours in MTT assay; details: Homo sapiens, Huh-7, 48 h
Mus musculus [21] = assay: In vivo antibacterial activity (Staphylococcus aureus) in a lethal murine model at a dose of 37.6 mg/kg; activity expressed as no. of mice alive/total tested; 6/10
Klebsiella pneumoniae [22] = assay: Minimum inhibitory concentration against Klebsiella pneumoniae ATCC 13383; value ranges from 3-6 uM
Mus musculus [23] = assay: In vivo antibacterial activity (Staphylococcus aureus) in a lethal murine model at a dose of 150 mg/kg; activity expressed as no. of mice alive/total tested; 4/10
Mus musculus [24] = assay: In vivo antibacterial activity (Staphylococcus aureus) in a lethal murine model at a dose of 18.8 mg/kg; activity expressed as no. of mice alive/total tested; 6/10
Staphylococcus aureus [25] = assay: Minimum inhibitory concentration against Staphylococcus aureus ATCC 13709 (+4% BSA); value ranges from 25-50 uM; method in brief: as §1
Escherichia coli [26] = assay: Minimum inhibitory concentration against Escherichia coli ATCC 25922; value ranges from 12-25 uM
Enterococcus faecalis [27] = assay: Minimum inhibitory concentration against Enterococcus faecalis ATCC 29212; value ranges from 3-6 uM
Mus musculus [28] = assay: In vivo antibacterial activity (Staphylococcus aureus) in a lethal murine model at a dose of 75 mg/kg; activity expressed as no. of mice alive/total tested; 7/10
Mus musculus [29] = assay: In vivo antibacterial activity (Staphylococcus aureus) in a lethal murine model at a dose of 9.4 mg/kg; activity expressed as no. of mice alive/total tested; 4/10
Klebsiella pneumoniae [30] = assay: Minimum inhibitory concentration against Klebsiella pneumoniae ATCC 13383
Streptococcus pyogenes [31] = assay: Minimum inhibitory concentration against Streptococcus pyogenes ATCC 49399; value ranges from 1.5-3 uM
Staphylococcus aureus [32] = assay: Minimum inhibitory concentration against Staphylococcus aureus ATCC 13709 (+4% BSA); value ranges from 3-6 uM
Escherichia coli [33] = assay: Minimum inhibitory concentration against Escherichia coli ATCC 25922
Staphylococcus aureus [34] = assay: In vitro antibacterial activity against Staphylococcus aureus; value ranges from 25-50 uM

O=C(NCCCNCc1ccc(OC(F)(F)F)cc1)Nc1ccc(C(F)(F)F)cc1
MIC (Staphylococcus aureus [1]): 6 µM (≈ 2.61 µg/mL)

CC(=O)Nc1ccc(CNCCCNC(=O)Nc2ccc(C(F)(F)F)cc2)cc1
MIC (Staphylococcus aureus [2]): > 100 µM

O=C(NCCCNCc1cc(Br)cc(Br)c1O)Nc1ccc(C(F)(F)F)cc1
MIC (Staphylococcus aureus [2]): > 100 µM

CN(CCCNC(=O)Nc1ccc(C(F)(F)F)cc1)Cc1cc(Br)cc(Br)c1
MIC (Staphylococcus aureus [2]): > 100 µM

COc1ccc(-c2ccc(CNCCCNC(=O)Nc3ccc(C(F)(F)F)cc3)cc2)cc1
MIC (Staphylococcus aureus [1]): 6 µM (≈ 2.74 µg/mL)

S=C(NCCCNCc1cc(Br)cc(Br)c1)Nc1cccc(Br)c1
MIC (Staphylococcus aureus [3]): 12 µM (≈ 6.43 µg/mL)

S=C(NCCCNCc1cc(Br)cc(Br)c1)Nc1cccc(Cl)c1
MIC (Staphylococcus aureus [3]): 12 µM (≈ 5.9 µg/mL)

O=C(NCCCNCc1ccccc1)Nc1ccc(C(F)(F)F)cc1
MIC (Staphylococcus aureus [4]): 100 µM (≈ 35.1 µg/mL)

O=C(NCCCNCc1ccc(Cl)c(Cl)c1)Nc1ccc(C(F)(F)F)cc1
MIC (Staphylococcus aureus [1]): 6 µM (≈ 2.52 µg/mL)

O=C(NCCCNCc1ccc(-c2ccccc2)cc1)Nc1ccc(C(F)(F)F)cc1
MIC (Staphylococcus aureus [5]): 6 µM (≈ 2.56 µg/mL)
No. of animals alive (Mus musculus [6]): 0
No. of animals alive (Mus musculus [7]): 4
CC50 (Huh-7 [8]): 50 µM
MIC (Pseudomonas aeruginosa): > 100 µM
MIC (Escherichia coli [9]): 12 µM (≈ 5.13 µg/mL)
MIC (Enterococcus faecalis [10]): > 100 µM
No. of animals alive (Mus musculus [11]): 3
No. of animals alive (Mus musculus [12]): 2
MIC (Enterococcus faecium): > 100 µM
MIC (Streptococcus pyogenes [13]): 6 µM (≈ 2.56 µg/mL)
MIC (Staphylococcus aureus [14]): 25 µM (≈ 10.7 µg/mL)
No. of animals alive (Mus musculus [15]): 3
MIC (Proteus vulgaris): 25 µM (≈ 10.7 µg/mL)
MIC (Staphylococcus aureus [1]): 6 µM (≈ 2.56 µg/mL)
MIC (Klebsiella pneumoniae [16]): 12 µM (≈ 5.13 µg/mL)

FC(F)(F)c1cccc(N/C(S)=N/CCCNCc2cc(Br)cc(Br)c2)c1
MIC (Staphylococcus aureus [3]): 12 µM (≈ 6.3 µg/mL)

O=[N+]([O-])c1ccc(N/C(S)=N/CCCNCc2cc(Br)cc(Br)c2)cc1
MIC (Staphylococcus aureus [17]): 25 µM (≈ 12.6 µg/mL)

CN[C@H](CC(C)C)C(=O)N[C@H]1C(=O)N[C@@H](CC(N)=O)C(=O)N[C@H]2C(=O)N[C@H]3C(=O)N[C@H](C(=O)N[C@H](C(=O)O)c4cc(O)cc(O)c4-c4cc3ccc4O)[C@H](O)c3ccc(c(Cl)c3)Oc3cc2cc(c3O[C@@H]2O[C@H](CO)[C@@H](O)[C@H](O)[C@H]2O[C@H]2C[C@](C)(N)[C@H](O)[C@H](C)O2)Oc2ccc(cc2Cl)[C@H]1O [VANCOMYCIN]
No. of animals alive (Mus musculus [18]): 10

O=C(NCCCNCc1cccc(-c2ccccc2)c1)Nc1ccc(C(F)(F)F)cc1
MIC (Staphylococcus aureus [3]): 12 µM (≈ 5.13 µg/mL)

Cc1ccc(N/C(S)=N/CCCNCc2cc(Br)cc(Br)c2)cc1
MIC (Staphylococcus aureus [17]): 25 µM (≈ 11.8 µg/mL)

CCOc1ccc(Br)cc1CNCCCNC(=O)Nc1ccc(C(F)(F)F)cc1
MIC (Staphylococcus aureus [3]): 12 µM (≈ 5.69 µg/mL)

S=C(NCCCNCc1cc(Br)cc(Br)c1)Nc1ccc(Br)cc1
MIC (Staphylococcus aureus [17]): 25 µM (≈ 13.4 µg/mL)

O=C(NCCCNCc1cc(Br)cc(Br)c1)Nc1ccc(Cl)c(Cl)c1
MIC (Staphylococcus aureus [1]): 6 µM (≈ 3.06 µg/mL)

S=C(NCCCNCc1cc(Br)cc(Br)c1)Nc1ccccc1Cl
MIC (Staphylococcus aureus [17]): 25 µM (≈ 12.3 µg/mL)

CN(CCCNC(=O)Nc1ccc(C(F)(F)F)cc1)CCCOc1ccc(Br)cc1Br
No. of animals alive (Mus musculus [19]): 3
CC50 (Huh-7 [20]): > 100 µM
No. of animals alive (Mus musculus [21]): 6
MIC (Klebsiella pneumoniae [22]): 6 µM (≈ 3.4 µg/mL)
MIC (Staphylococcus aureus [5]): 6 µM (≈ 3.4 µg/mL)
MIC (Pseudomonas aeruginosa): > 100 µM
No. of animals alive (Mus musculus [23]): 4
MIC (Enterococcus faecium): > 100 µM
MIC (Streptococcus pyogenes [13]): 6 µM (≈ 3.4 µg/mL)
No. of animals alive (Mus musculus [24]): 6
MIC (Staphylococcus aureus [25]): 50 µM (≈ 28.4 µg/mL)
MIC (Escherichia coli [26]): 25 µM (≈ 14.2 µg/mL)
MIC (Enterococcus faecalis [27]): 6 µM (≈ 3.4 µg/mL)
No. of animals alive (Mus musculus [28]): 7
No. of animals alive (Mus musculus [29]): 4
MIC (Proteus vulgaris): 25 µM (≈ 14.2 µg/mL)
MIC (Staphylococcus aureus [3]): 12 µM (≈ 6.81 µg/mL)

CC(=O)NCC1CN(c2ccc(N3CCOCC3)c(F)c2)C(=O)O1 (single isomer, unassigned) [LINEZOLID]
MIC (Klebsiella pneumoniae [30]): > 100 µM
MIC (Staphylococcus aureus [5]): 6 µM (≈ 2.02 µg/mL)
MIC (Streptococcus pyogenes [31]): 3 µM (≈ 1.01 µg/mL)
MIC (Pseudomonas aeruginosa): > 100 µM
MIC (Enterococcus faecium): > 100 µM
MIC (Enterococcus faecalis [27]): 6 µM (≈ 2.02 µg/mL)
MIC (Staphylococcus aureus [32]): 6 µM (≈ 2.02 µg/mL)
MIC (Proteus vulgaris): 25 µM (≈ 8.43 µg/mL)
MIC (Staphylococcus aureus [1]): 6 µM (≈ 2.02 µg/mL)
MIC (Escherichia coli [33]): > 100 µM

N#Cc1ccc(NC(=S)NCCCNCc2cc(Br)cc(Br)c2)cc1
MIC (Staphylococcus aureus [34]): 50 µM (≈ 24.1 µg/mL)
